From the array DNA melting data of Ke et al. (doi:10.1101/2024.01.08.574731)

How the values were obtained:
[1] = folding enthalpy; higher = less favourable; fluorescence melt of hairpins on a sequencing array, two-state fit; conditions: sodium 0.088 M
Procedure, shortened: (§1)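 Melting temperature and folding enthalpy were derived from bootstrapped two-state fits. The fitted temperatures were raised by 9.35 °C to agree with UV melts, and four replicates were combined by inverse variance. The underlying data were Cy3 fluorescence images of library hairpins, with annealed Cy3 and quencher oligos, on a sequenced MiSeq flow cell in 50 mM Na-HEPES pH 8.0, 25 mM NaCl, taken in 2.5 °C steps up to 60 °C, normalised to pre-quench Cy3 and to control constructs.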

[2] = melting temperature; fluorescence melt of hairpins on a sequencing array, two-state fit, raised by 9.35 °C to match UV melts; conditions: sodium 0.088 M
Procedure, shortened: as §1

Sequence | folding enthalpy [1] [kcal/mol] | Tm [2] [°C]
GCCCCACCGAAAGGTGGC (((..(((....)))))) | -4.81 | 40.7
GCCCCAGGAAACCGGGAC (.(((.(....).))).) | -16.3 | 31.1
GCCCCAGGAAACTGAGGC (((.(((....))).))) | -33.5 | 47.5
GCCCCCACGAAAGTGGGC (((..(((....)))))) | -5.47 | 38.6
GCCCCCCGAAAGGGTGGC (((.(((....))).))) | -33.1 | 64.2
GCCCCCGAAAGGGAGGGC ((((((....)))..))) | -30 | 59.8
GCCCCCGAAAGGGCAGGC ((((((....)))..))) | -17.9 | 50.4
GCCCCCGAAAGGGGAGGC ((((((....)))..))) | -13.8 | 59.9
GCCCCCGAAAGGGTGGC ((((((....))).))) | -21 | 65.9
GCCCCCGGAAACGGAGGC (((.(((....))).))) | -35 | 54.9
GCCCCGCGAAAGCGACGC ((..(((....)))..)) | -10.6 | 31.3
GCCCCGCGAAAGCGATGC ((..(((....)))..)) | -11.7 | 34.2
GCCCCGCGAAAGCGCGGC (((.(((....))).))) | -17.4 | 64.4
GCCCCGCGAAAGCGGTGC ((.((((....)))).)) | -15.7 | 61.5
GCCCCGCGAAAGCGTTGC ((..(((....)))..)) | -9.75 | 33.5
GCCCCTGGAAACAGAGGC (((.(((....))).))) | -27.7 | 46.3
GCCCGAGGAAACTCAGGC (((.(((....))).))) | -27.2 | 45.1
GCCCGCGAAAGCGGTGGC ((((((....)))..))) | -12.2 | 57.7
GCCCGCGGAAACGCAGGC (((.(((....))).))) | -32.4 | 62.4

Sequence | folding enthalpy [1] [kcal/mol] | Tm [2] [°C]
GCCCGCGGAAACGCGGAC (.(((((....))))).) | -9.8 | 57
GCCCGCTCGAAAGAGGGC (((..(((....)))))) | -40.6 | 54.6
GCCCGGACGAAAGTCGGC (((..(((....)))))) | -14.5 | 50.9
GCCCGGCGAAAGCAGAGC ((.(.((....)).).)) | -14.4 | 47.4
GCCCGGCGAAAGCGGCGC ((.(.((....)).).)) | -21.1 | 64.6
GCCCGTGGAAACACAGGC (((.(((....))).))) | -29.8 | 50.4
GCCCGTGGAAACGTGGGC ((((..(....)..)))) | -31.2 | 54.9
GCCCTAGAAATAGGGC ((((((....)))))) | -37.2 | 59.1
GCCCTAGGAAACTAGGAC (.(((((....))))).) | -19.6 | 37.7
GCCCTCCCGAAAGGGGGC (((..(((....)))))) | -16.1 | 58
GCCCTCGAAAGAGAAGGC ((((((....)))..))) | -22.2 | 48.3
GCCCTCGAAAGAGCAGGC ((((((....)))..))) | -24.8 | 44.9
GCCCTCGAAAGAGCCGGC ((((((....)))..))) | -18.4 | 40.4
GCCCTCGAAAGAGTAGGC ((((((....)))..))) | -29.5 | 49
GCCCTCGAAAGAGTTGGC ((((((....)))..))) | -23.2 | 44
GCCCTCGGAAACGGGGGC ((((.((....)).)))) | -32.7 | 66.9
GCCCTGCGAAAGCAAAGC ((..(((....)))..)) | -6.64 | 29.2
GCCCTGCGAAAGCACAGC ((..(((....)))..)) | -8.54 | 27.4
